Columns and labels:
[1] = biological target: MAP/microtubule affinity-regulating kinase 3 (Homo sapiens) (UniProt P27448); test: Inhibition of MARK3 (unknown origin) at 1 uM relative to control
In short: (§1)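 Single-concentration screen of each compound against a 59-protein-kinase panel, run at 10 µM or 1 µM. Activity relative to control is shown as a heat map across the panel.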

[2] = biological target: Calcium/calmodulin-dependent protein kinase type 1 (Homo sapiens) (UniProt Q14012); test: Inhibition of CAMK1 (unknown origin) at 1 uM relative to control
In short: (§2)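 Single-point screen of each compound against a panel of 59 protein kinases, at 1 or 10 μM. The panel data are also summarised as a rescaled geometric mean selectivity score.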

[3] = biological target: Serine/threonine-protein kinase pim-1 (Homo sapiens) (UniProt P11309); test: Inhibition of PIM1 (unknown origin) at 1 uM relative to control; in short: as §1
[4] = biological target: Ribosomal protein S6 kinase alpha-1 (Homo sapiens) (UniProt Q15418); test: Inhibition of RSK1 (unknown origin) at 1 uM relative to control; in short: as §1
[5] = species: Homo sapiens; test: Inhibition of PKA (unknown origin) at 1 uM relative to control; in short: as §1
[6] = biological target: Serine/threonine-protein kinase Chk2 (Homo sapiens) (UniProt O96017); test: Inhibition of CHK2 (unknown origin) at 1 uM relative to control; in short: as §2
[7] = biological target: MAP kinase-interacting serine/threonine-protein kinase 2 (Homo sapiens) (UniProt Q9HBH9); test: Inhibition of MNK2 (unknown origin) at 1 uM relative to control; in short: as §1
[8] = biological target: T1, Serine/threonine-protein kinase BRSK2 (Homo sapiens) (UniProt Q8IWQ3); test: Inhibition of BRSK2 (unknown origin) at 1 uM relative to control; in short: as §2
T1 sequence (whole entry): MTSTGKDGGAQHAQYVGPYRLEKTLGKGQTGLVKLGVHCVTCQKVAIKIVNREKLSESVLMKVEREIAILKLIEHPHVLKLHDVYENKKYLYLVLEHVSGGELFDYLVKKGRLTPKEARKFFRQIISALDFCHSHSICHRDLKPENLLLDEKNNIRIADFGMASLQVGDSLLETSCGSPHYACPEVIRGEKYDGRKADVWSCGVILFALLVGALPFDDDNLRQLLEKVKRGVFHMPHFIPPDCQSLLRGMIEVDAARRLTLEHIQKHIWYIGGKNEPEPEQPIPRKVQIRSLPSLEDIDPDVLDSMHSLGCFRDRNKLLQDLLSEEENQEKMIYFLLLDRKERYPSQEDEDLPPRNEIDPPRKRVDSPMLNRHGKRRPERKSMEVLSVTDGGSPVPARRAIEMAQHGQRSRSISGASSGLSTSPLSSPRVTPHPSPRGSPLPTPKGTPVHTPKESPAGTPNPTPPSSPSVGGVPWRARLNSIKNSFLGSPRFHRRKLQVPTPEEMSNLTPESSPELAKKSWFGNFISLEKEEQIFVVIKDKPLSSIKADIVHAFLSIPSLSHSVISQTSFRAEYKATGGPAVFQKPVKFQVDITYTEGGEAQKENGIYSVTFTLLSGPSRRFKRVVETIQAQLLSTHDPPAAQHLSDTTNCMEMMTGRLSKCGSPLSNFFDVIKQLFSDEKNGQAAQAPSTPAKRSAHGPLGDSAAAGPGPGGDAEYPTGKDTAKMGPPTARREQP

[9] = biological target: CDK2/Cyclin A2 (Homo sapiens) (UniProt P24941+P20248); test: Inhibition of CDK2/cyclinA (unknown origin) at 1 uM relative to control; format: protein-complex assay; in short: as §2
[10] = biological target: Mitogen-activated protein kinase 9 (Homo sapiens) (UniProt P45984); test: Inhibition of JNK2 (unknown origin) at 1 uM relative to control; in short: as §2
[11] = biological target: MAP kinase-interacting serine/threonine-protein kinase 1 (Homo sapiens) (UniProt Q9BUB5); test: Inhibition of MNK1 (unknown origin) at 1 uM relative to control; in short: as §1
[12] = biological target: Serine/threonine-protein kinase 26 (Homo sapiens) (UniProt Q9P289); test: Inhibition of MST4 (unknown origin) at 1 uM relative to control; in short: as §1
[13] = biological target: Dual specificity mitogen-activated protein kinase kinase 1 (Homo sapiens) (UniProt Q02750); test: Inhibition of MKK1 (unknown origin) at 1 uM relative to control; in short: as §1
[14] = biological target: SRSF protein kinase 1 (Homo sapiens) (UniProt Q96SB4); test: Inhibition of SRPK1 (unknown origin) at 1 uM relative to control
In short: (§3)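 Single-concentration screen across a panel of 59 protein kinases, with each compound tested at one fixed concentration. The read-out is residual kinase activity relative to control. Panel results are also condensed into a rescaled geometric mean (RGM) selectivity score.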

[15] = species: Homo sapiens; test: Inhibition of VEGFR (unknown origin) at 1 uM relative to control; in short: as §3
[16] = biological target: Tyrosine-protein kinase BTK (Homo sapiens) (UniProt Q06187); test: Inhibition of BTK (unknown origin) at 1 uM relative to control; in short: as §2
[17] = biological target: AMP-activated protein kinase, AMPK (Homo sapiens) (UniProt P54646+O43741+P54619+Q9UGJ0+Q9Y478+Q13131+Q9UGI9); test: Inhibition of AMPK (unknown origin) at 1 uM relative to control; format: protein-complex assay; in short: as §2
[18] = biological target: T2, Inhibitor of nuclear factor kappa-B kinase subunit beta (Homo sapiens) (UniProt O14920); test: Inhibition of IKKb (unknown origin) at 1 uM relative to control; in short: as §2
T2 sequence (whole entry): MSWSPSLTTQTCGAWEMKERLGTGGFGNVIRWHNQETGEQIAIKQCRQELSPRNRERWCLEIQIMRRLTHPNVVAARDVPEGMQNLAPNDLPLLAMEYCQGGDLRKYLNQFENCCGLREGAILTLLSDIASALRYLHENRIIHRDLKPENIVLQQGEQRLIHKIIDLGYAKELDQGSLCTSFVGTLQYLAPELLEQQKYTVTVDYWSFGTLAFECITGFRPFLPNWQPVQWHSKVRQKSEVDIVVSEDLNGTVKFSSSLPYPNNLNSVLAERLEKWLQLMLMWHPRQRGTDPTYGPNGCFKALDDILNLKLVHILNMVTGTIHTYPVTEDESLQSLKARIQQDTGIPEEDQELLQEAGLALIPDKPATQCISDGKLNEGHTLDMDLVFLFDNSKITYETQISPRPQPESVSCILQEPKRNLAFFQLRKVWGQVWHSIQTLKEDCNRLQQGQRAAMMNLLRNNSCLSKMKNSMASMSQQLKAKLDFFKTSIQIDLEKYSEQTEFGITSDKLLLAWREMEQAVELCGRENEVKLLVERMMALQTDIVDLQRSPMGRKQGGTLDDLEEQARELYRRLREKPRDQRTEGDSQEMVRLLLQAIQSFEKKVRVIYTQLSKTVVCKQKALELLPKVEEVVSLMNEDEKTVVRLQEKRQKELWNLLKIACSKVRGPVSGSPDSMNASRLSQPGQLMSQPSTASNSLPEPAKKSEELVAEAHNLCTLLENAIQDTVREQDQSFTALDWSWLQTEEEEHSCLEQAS

[19] = biological target: Tyrosine-protein kinase Yes (Homo sapiens) (UniProt P07947); test: Inhibition of YES1 (unknown origin) at 1 uM relative to control; in short: as §3

Chain of Serine/threonine-protein kinase pim-1 (Homo sapiens) (P11309 whole entry, looked up): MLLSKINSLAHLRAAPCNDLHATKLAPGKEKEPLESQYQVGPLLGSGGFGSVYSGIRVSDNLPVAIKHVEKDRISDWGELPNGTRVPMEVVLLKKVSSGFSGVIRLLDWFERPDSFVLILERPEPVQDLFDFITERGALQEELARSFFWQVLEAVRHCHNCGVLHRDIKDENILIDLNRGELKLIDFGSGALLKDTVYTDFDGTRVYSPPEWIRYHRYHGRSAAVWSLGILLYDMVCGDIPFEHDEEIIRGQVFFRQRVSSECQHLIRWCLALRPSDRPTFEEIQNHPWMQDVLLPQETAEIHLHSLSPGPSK
Chain of Calcium/calmodulin-dependent protein kinase type 1 (Homo sapiens) (Q14012 whole entry, looked up): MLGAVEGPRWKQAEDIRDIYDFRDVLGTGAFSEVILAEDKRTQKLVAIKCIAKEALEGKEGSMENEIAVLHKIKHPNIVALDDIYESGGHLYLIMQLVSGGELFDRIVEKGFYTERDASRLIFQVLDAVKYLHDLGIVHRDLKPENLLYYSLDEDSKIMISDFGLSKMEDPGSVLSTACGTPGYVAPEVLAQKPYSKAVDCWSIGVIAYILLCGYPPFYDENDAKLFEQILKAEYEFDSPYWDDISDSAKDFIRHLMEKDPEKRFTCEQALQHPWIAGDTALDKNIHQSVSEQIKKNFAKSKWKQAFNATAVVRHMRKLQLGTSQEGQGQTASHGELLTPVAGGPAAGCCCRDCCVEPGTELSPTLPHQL
Chain of Dual specificity mitogen-activated protein kinase kinase 1 (Homo sapiens) (Q02750 whole entry): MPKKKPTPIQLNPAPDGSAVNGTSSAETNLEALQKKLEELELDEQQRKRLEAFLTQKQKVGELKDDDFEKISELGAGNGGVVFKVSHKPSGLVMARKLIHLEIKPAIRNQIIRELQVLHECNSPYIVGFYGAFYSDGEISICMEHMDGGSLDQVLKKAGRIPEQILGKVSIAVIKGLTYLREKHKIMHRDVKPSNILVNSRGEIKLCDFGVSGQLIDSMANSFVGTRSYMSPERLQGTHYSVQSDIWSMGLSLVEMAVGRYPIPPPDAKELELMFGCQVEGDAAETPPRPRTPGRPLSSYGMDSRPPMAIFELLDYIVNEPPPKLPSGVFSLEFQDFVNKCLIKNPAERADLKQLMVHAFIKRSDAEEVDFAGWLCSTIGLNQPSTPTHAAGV
Chain of MAP kinase-interacting serine/threonine-protein kinase 1 (Homo sapiens) (Q9BUB5 whole entry, looked up): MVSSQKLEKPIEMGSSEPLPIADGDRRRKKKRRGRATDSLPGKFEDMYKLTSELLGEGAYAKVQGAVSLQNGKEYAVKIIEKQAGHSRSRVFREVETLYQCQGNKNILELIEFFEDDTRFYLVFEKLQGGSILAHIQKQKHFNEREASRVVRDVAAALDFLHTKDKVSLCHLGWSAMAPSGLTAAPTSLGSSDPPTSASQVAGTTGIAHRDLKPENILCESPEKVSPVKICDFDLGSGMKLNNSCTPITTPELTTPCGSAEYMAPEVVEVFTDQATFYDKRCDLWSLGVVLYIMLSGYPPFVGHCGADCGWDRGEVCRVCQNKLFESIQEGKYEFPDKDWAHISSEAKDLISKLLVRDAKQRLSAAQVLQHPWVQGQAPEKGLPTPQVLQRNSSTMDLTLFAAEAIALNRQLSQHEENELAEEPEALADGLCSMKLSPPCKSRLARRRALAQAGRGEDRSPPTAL
Chain of MAP/microtubule affinity-regulating kinase 3 (Homo sapiens) (P27448 whole entry, looked up): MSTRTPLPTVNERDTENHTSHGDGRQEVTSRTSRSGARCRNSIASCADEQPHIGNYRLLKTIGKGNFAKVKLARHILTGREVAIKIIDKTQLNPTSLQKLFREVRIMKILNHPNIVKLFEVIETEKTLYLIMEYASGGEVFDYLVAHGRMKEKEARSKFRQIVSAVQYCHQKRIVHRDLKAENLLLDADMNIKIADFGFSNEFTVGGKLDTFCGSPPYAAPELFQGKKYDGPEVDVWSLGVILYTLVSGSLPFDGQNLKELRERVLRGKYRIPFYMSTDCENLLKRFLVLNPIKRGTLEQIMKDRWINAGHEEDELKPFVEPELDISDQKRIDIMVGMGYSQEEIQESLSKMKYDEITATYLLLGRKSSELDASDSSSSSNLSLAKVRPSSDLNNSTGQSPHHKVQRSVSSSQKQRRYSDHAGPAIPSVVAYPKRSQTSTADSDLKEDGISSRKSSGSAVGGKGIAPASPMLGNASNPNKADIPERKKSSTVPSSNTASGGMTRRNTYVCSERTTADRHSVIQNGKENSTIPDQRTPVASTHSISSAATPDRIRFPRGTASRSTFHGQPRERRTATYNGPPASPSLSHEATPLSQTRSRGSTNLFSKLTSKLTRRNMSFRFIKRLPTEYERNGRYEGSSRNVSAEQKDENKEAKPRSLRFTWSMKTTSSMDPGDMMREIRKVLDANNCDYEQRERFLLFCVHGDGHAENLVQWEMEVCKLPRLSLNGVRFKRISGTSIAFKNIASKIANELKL
Chain of Ribosomal protein S6 kinase alpha-1 (Homo sapiens) (Q15418 whole entry): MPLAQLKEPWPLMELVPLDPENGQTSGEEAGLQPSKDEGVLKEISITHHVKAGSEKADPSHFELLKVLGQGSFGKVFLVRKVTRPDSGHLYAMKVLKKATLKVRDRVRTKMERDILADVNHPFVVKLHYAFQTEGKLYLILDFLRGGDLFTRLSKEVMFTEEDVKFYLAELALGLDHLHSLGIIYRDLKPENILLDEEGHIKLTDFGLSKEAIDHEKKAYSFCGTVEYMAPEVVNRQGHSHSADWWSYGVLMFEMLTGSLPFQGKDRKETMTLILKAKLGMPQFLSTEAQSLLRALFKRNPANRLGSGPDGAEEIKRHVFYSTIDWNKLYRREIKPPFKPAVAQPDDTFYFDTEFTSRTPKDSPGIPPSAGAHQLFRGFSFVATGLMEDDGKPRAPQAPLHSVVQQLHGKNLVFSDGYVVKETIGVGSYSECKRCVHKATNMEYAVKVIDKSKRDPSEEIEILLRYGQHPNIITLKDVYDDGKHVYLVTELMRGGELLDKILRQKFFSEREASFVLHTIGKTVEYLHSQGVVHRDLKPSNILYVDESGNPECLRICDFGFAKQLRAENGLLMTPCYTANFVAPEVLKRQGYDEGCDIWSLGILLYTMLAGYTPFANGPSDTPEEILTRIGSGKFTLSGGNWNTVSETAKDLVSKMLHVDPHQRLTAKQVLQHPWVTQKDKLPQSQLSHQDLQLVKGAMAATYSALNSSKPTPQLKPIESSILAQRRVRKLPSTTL
Chain of SRSF protein kinase 1 (Homo sapiens) (Q96SB4 whole entry): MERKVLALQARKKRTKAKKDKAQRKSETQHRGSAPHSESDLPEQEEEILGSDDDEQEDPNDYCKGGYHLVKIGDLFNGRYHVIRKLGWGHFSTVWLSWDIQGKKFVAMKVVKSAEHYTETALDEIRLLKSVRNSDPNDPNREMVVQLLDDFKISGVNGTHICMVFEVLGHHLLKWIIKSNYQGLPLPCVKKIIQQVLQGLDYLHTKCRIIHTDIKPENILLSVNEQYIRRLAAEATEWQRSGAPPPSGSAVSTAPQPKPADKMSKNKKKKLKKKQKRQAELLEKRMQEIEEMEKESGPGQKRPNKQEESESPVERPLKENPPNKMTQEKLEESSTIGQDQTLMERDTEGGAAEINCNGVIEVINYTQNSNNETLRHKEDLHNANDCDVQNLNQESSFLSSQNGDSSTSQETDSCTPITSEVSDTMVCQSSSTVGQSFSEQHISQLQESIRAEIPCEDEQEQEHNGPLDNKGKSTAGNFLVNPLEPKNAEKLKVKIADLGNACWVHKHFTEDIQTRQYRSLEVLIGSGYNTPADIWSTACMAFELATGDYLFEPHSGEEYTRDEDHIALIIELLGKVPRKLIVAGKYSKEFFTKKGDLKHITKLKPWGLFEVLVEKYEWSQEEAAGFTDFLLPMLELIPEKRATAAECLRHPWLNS
Chain of Mitogen-activated protein kinase 9 (Homo sapiens) (P45984 whole entry, looked up): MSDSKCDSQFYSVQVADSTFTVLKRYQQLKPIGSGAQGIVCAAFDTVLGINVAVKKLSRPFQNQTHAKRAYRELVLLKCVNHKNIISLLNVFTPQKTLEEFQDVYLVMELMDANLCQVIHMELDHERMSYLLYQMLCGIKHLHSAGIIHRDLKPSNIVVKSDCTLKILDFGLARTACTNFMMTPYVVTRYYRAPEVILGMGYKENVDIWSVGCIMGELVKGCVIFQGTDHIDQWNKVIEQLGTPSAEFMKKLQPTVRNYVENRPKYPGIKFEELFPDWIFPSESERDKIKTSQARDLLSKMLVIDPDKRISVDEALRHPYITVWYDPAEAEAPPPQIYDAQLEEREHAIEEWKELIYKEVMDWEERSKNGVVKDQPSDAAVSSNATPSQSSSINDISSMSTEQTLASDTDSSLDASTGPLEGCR
Chain of Tyrosine-protein kinase BTK (Homo sapiens) (Q06187 whole entry): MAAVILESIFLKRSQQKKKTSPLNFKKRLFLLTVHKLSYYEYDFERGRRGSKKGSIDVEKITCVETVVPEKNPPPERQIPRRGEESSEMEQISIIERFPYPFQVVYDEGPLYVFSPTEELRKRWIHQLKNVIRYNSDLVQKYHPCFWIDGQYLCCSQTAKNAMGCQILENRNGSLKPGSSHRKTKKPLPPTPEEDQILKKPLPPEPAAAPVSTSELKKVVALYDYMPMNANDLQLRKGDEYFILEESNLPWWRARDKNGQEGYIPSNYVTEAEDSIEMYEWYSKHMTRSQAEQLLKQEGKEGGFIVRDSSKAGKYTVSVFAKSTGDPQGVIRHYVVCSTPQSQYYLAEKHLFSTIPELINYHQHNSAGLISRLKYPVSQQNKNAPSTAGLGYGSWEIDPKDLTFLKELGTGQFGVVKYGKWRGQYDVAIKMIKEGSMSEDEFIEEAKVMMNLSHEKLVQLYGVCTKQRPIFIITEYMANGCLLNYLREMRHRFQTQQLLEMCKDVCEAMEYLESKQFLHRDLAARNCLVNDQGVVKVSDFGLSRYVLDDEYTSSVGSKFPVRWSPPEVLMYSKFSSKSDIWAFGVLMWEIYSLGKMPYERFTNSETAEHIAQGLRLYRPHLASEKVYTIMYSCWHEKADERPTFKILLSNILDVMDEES

In the case of c1cc(-c2n[nH]c3ccnc(OC4CCOCC4)c23)cc(N2CCOCC2)n1, the inhibition [1] is reported as 0%, the inhibition [2] is reported as 7% and the inhibition [3] is reported as 34%. The inhibition [4] was 3%, the inhibition [5] was 26% and the inhibition [6] was 0%. For the same compound, the inhibition [7] was 13%, the inhibition [8] was 0% and the inhibition [9] was 23%. For the same compound, the inhibition [10] was 43%, the inhibition [11] was 2% and the inhibition [12] was 3%. For the same compound, the inhibition [13] was 7%, the inhibition [14] was 0% and the inhibition [15] was 2%. It also gave an inhibition [16] of 51%, an inhibition [17] of 0% and an inhibition [18] of 0%. The inhibition [19] was 9%.

For CC(C)n1cc(-c2n[nH]c3ccnc(OC4CCOCC4)c23)cn1, the inhibition [1] was 18%, the inhibition [2] was 36% and the inhibition [3] was 77%. It also gave an inhibition [4] of 62%, an inhibition [5] of 11% and an inhibition [6] of 29%. The inhibition [7] was 5%, the inhibition [8] was 19% and the inhibition [9] was 66%. For the same compound, the inhibition [10] was 29%, the inhibition [11] was 0% and the inhibition [12] was 47%. The inhibition [13] was 57%, the inhibition [14] was 0% and the inhibition [15] was 59%. For the same compound, the inhibition [16] was 39%, the inhibition [17] was 19% and the inhibition [18] was 3%. It also gave an inhibition [19] of 0%.
